Data from ChEMBL document CHEMBL1138520, “Molecular and conformational determinants of pituitary adenylate cyclase-activating polypeptide (PACAP) for activation of the PAC1 receptor” (J Med Chem, 2009).
Where a SMILES comes first, the peptide text is derived from it. [ ]: non-standard residue; d: D form. Cha = N[C@@H](CC1CCCCC1)C(=O)O; Aib = CC(C)(N)C(=O)O

What was measured:
[1] = target: T1, Pituitary adenylate cyclase-activating polypeptide type I receptor (Homo sapiens, UniProt P41586); experiment: Displacement of [125I]Ac-PACAP27 from human recombinant PAC1 receptor expressed in CHO cells by gamma- counter; type: cell-based
Target sequence in this assay (P41586 whole entry): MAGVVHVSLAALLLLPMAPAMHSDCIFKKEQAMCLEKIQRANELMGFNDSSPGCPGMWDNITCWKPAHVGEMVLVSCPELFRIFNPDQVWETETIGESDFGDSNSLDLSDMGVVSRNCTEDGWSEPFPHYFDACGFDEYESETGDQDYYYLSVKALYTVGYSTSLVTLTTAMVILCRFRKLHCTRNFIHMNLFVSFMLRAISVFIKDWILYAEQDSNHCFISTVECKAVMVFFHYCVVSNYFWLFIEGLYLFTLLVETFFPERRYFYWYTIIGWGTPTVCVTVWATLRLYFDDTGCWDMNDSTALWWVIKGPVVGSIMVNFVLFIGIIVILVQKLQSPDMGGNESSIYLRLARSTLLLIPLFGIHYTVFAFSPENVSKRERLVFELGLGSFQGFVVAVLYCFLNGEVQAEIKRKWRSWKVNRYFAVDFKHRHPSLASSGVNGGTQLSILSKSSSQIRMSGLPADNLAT

[2] = target: T1, Pituitary adenylate cyclase-activating polypeptide type I receptor; experiment: Agonist activity at human recombinant PAC1 receptor expressed in CHO cells assessed as PACAP38-induced calcium mobilization by FLIPR assay; type: functional, cell-based
Summary of the method: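 CHO cells stably expressing recombinant human PAC1, plated 24 h before assay, loaded with fluo-4 AM for 60 min at 37 °C in the dark, then rinsed into HBSS for 15 min at 37 °C. EC50 and efficacy came from nonlinear regression; 4-10 independent assays in duplicate.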
Target sequence in this assay (P41586 whole entry): as above

[3] = target: T1, Pituitary adenylate cyclase-activating polypeptide type I receptor; experiment: Agonist activity at human recombinant PAC1 receptor expressed in CHO cells assessed as PACAP38-induced calcium mobilization by FLIPR assay relative to PACAP38; type: functional, cell-based
Summary of the method: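 CHO cells stably expressing recombinant human PAC1, plated 24 h before assay, loaded with fluo-4 AM for 60 min at 37 °C in the dark, then rinsed into HBSS for 15 min at 37 °C. Peptide was added 18 s into a 150 s read (ex 480/em 525 nm), at final concentrations of 1 × 10-12 to 1 × 10^-5 M. Response was normalised to 1 × 10^-5 M PACAP38 on each plate. EC50 and efficacy came from nonlinear regression; 4-10 independent assays in duplicate.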
Target sequence in this assay (P41586 21-468 limits assumed): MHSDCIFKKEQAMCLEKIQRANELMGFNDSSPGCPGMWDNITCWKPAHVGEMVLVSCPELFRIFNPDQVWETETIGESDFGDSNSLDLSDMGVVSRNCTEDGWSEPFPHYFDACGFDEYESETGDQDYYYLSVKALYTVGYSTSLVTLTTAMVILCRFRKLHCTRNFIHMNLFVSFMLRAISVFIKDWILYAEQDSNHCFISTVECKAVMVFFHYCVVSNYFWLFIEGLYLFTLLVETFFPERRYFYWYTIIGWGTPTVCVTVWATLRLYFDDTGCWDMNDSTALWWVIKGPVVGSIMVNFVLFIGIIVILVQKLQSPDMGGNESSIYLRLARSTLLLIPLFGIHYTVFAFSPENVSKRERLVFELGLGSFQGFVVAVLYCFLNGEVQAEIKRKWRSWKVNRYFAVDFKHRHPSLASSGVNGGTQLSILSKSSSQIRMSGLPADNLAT

SMILES	IC50 [1] [nM]	EC50 [2] [nM]	Emax [3] [%]
CC[C@H](C)[C@H](NC(=O)C(C)(C)NC(=O)[C@H](CC(=O)O)NC(=O)[C@H](CO)NC(=O)[C@@H](N)Cc1cnc[nH]1)C(=O)N[C@@H](Cc1ccccc1)C(=O)N[C@H](C(=O)N[C@@H](CC(=O)O)C(=O)N[C@@H](CO)C(=O)N[C@@H](Cc1ccc(O)cc1)C(=O)N[C@@H](CO)C(=O)N[C@@H](CCCNC(=N)N)C(=O)N[C@@H](Cc1ccc(O)cc1)C(=O)N[C@@H](CCCNC(=N)N)C(=O)N[C@@H](CCCCN)C(=O)N[C@@H](CCC(N)=O)C(=O)N[C@@H](CCSC)C(=O)N[C@@H](C)C(=O)N[C@H](C(=O)N[C@@H](CCCCN)C(=O)N[C@@H](CCCCN)C(=O)N[C@@H](Cc1ccc(O)cc1)C(=O)N[C@@H](CC(C)C)C(=O)N[C@@H](C)C(=O)N[C@@H](C)C(=O)N[C@H](C(=O)N[C@@H](CC(C)C)C(=O)NCC(=O)N[C@@H](CCCCN)C(=O)N[C@@H](CCCNC(=N)N)C(=O)N[C@@H](Cc1ccc(O)cc1)C(=O)N[C@@H](CCCCN)C(=O)N[C@@H](CCC(N)=O)C(=O)N[C@@H](CCCNC(=N)N)C(=O)N[C@H](C(=O)N[C@@H](CCCCN)C(=O)N[C@@H](CC(N)=O)C(=O)N[C@@H](CCCCN)C(N)=O)C(C)C)C(C)C)C(C)C)[C@@H](C)O (H-HSD[Aib]IFTDSYSRYRKQMAVKKYLAAVLGKRYKQRVKNK-NH2)	9.2	3.3	84
CC[C@H](C)[C@H](NC(=O)CNC(=O)[C@H](CC(=O)O)NC(=O)[C@H](CO)NC(=O)[C@@H](N)Cc1cnc[nH]1)C(=O)N1c2ccccc2CC1C(=O)N[C@H](C(=O)N[C@@H](CC(=O)O)C(=O)N[C@@H](CO)C(=O)N[C@@H](Cc1ccc(O)cc1)C(=O)N[C@@H](CO)C(=O)N[C@@H](CCCNC(=N)N)C(=O)N[C@@H](Cc1ccc(O)cc1)C(=O)N[C@@H](CCCNC(=N)N)C(=O)N[C@@H](CCCCN)C(=O)N[C@@H](CCC(N)=O)C(=O)N[C@@H](CCSC)C(=O)N[C@@H](C)C(=O)N[C@H](C(=O)N[C@@H](CCCCN)C(=O)N[C@@H](CCCCN)C(=O)N[C@@H](Cc1ccc(O)cc1)C(=O)N[C@@H](CC(C)C)C(=O)N[C@@H](C)C(=O)N[C@@H](C)C(=O)N[C@H](C(=O)N[C@@H](CC(C)C)C(N)=O)C(C)C)C(C)C)[C@@H](C)O (some centres not stated)	1940	35	72
CC[C@H](C)[C@H](NC(=O)CNC(=O)[C@H](CC(=O)O)NC(=O)[C@@H]1C[C@@H](O)CN1C(=O)[C@@H](N)Cc1cnc[nH]1)C(=O)N[C@@H](Cc1ccccc1)C(=O)N[C@H](C(=O)N[C@@H](CC(=O)O)C(=O)N[C@@H](CO)C(=O)N[C@@H](Cc1ccc(O)cc1)C(=O)N[C@@H](CO)C(=O)N[C@@H](CCCNC(=N)N)C(=O)N[C@@H](Cc1ccc(O)cc1)C(=O)N[C@@H](CCCNC(=N)N)C(=O)N[C@@H](CCCCN)C(=O)N[C@@H](CCC(N)=O)C(=O)N[C@@H](CCSC)C(=O)N[C@@H](C)C(=O)N[C@H](C(=O)N[C@@H](CCCCN)C(=O)N[C@@H](CCCCN)C(=O)N[C@@H](Cc1ccc(O)cc1)C(=O)N[C@@H](CC(C)C)C(=O)N[C@@H](C)C(=O)N[C@@H](C)C(=O)N[C@H](C(=O)N[C@@H](CC(C)C)C(N)=O)C(C)C)C(C)C)[C@@H](C)O	8.5	2.3	89.2
CC[C@H](C)[C@H](NC(=O)CNC(=O)[C@H](C)NC(=O)[C@H](CO)NC(=O)[C@@H](N)Cc1cnc[nH]1)C(=O)N[C@@H](Cc1ccccc1)C(=O)N[C@H](C(=O)N[C@@H](CC(=O)O)C(=O)N[C@@H](CO)C(=O)N[C@@H](Cc1ccc(O)cc1)C(=O)N[C@@H](CO)C(=O)N[C@@H](CCCNC(=N)N)C(=O)N[C@@H](Cc1ccc(O)cc1)C(=O)N[C@@H](CCCNC(=N)N)C(=O)N[C@@H](CCCCN)C(=O)N[C@@H](CCC(N)=O)C(=O)N[C@@H](CCSC)C(=O)N[C@@H](C)C(=O)N[C@H](C(=O)N[C@@H](CCCCN)C(=O)N[C@@H](CCCCN)C(=O)N[C@@H](Cc1ccc(O)cc1)C(=O)N[C@@H](CC(C)C)C(=O)N[C@@H](C)C(=O)N[C@@H](C)C(=O)N[C@H](C(=O)N[C@@H](CC(C)C)C(N)=O)C(C)C)C(C)C)[C@@H](C)O	602	538	18.4
CC[C@H](C)[C@H](NC(=O)CNC(=O)[C@H](CC(=O)O)NC(=O)[C@H](CO)NC(=O)[C@H](C)N)C(=O)N[C@@H](Cc1ccccc1)C(=O)N[C@H](C(=O)N[C@@H](CC(=O)O)C(=O)N[C@@H](CO)C(=O)N[C@@H](Cc1ccc(O)cc1)C(=O)N[C@@H](CO)C(=O)N[C@@H](CCCNC(=N)N)C(=O)N[C@@H](Cc1ccc(O)cc1)C(=O)N[C@@H](CCCNC(=N)N)C(=O)N[C@@H](CCCCN)C(=O)N[C@@H](CCC(N)=O)C(=O)N[C@@H](CCSC)C(=O)N[C@@H](C)C(=O)N[C@H](C(=O)N[C@@H](CCCCN)C(=O)N[C@@H](CCCCN)C(=O)N[C@@H](Cc1ccc(O)cc1)C(=O)N[C@@H](CC(C)C)C(=O)N[C@@H](C)C(=O)N[C@@H](C)C(=O)N[C@H](C(=O)N[C@@H](CC(C)C)C(N)=O)C(C)C)C(C)C)[C@@H](C)O	335	174	70
CC[C@H](C)[C@H](NC(=O)CNC(=O)[C@H](CC(=O)O)NC(=O)[C@H](CO)NC(=O)[C@@H](N)Cc1cnc[nH]1)C(=O)N[C@@H](CC1CCCCC1)C(=O)N[C@H](C(=O)N[C@@H](CC(=O)O)C(=O)N[C@@H](CO)C(=O)N[C@@H](Cc1ccc(O)cc1)C(=O)N[C@@H](CO)C(=O)N[C@@H](CCCNC(=N)N)C(=O)N[C@@H](Cc1ccc(O)cc1)C(=O)N[C@@H](CCCNC(=N)N)C(=O)N[C@@H](CCCCN)C(=O)N[C@@H](CCC(N)=O)C(=O)N[C@@H](CCSC)C(=O)N[C@@H](C)C(=O)N[C@H](C(=O)N[C@@H](CCCCN)C(=O)N[C@@H](CCCCN)C(=O)N[C@@H](Cc1ccc(O)cc1)C(=O)N[C@@H](CC(C)C)C(=O)N[C@@H](C)C(=O)N[C@@H](C)C(=O)N[C@H](C(=O)N[C@@H](CC(C)C)C(=O)NCC(=O)N[C@@H](CCCCN)C(=O)N[C@@H](CCCNC(=N)N)C(=O)N[C@@H](Cc1ccc(O)cc1)C(=O)N[C@@H](CCCCN)C(=O)N[C@@H](CCC(N)=O)C(=O)N[C@@H](CCCNC(=N)N)C(=O)N[C@H](C(=O)N[C@@H](CCCCN)C(=O)N[C@@H](CC(N)=O)C(=O)N[C@@H](CCCCN)C(N)=O)C(C)C)C(C)C)C(C)C)[C@@H](C)O (H-HSDGI[Cha]TDSYSRYRKQMAVKKYLAAVLGKRYKQRVKNK-NH2)	6.6	2.6	97.7
CC[C@H](C)[C@H](NC(=O)CNC(=O)[C@H](CC(=O)O)NC(=O)[C@@H]1CCCN1C(=O)[C@@H](N)Cc1cnc[nH]1)C(=O)N[C@@H](Cc1ccccc1)C(=O)N[C@H](C(=O)N[C@@H](CC(=O)O)C(=O)N[C@@H](CO)C(=O)N[C@@H](Cc1ccc(O)cc1)C(=O)N[C@@H](CO)C(=O)N[C@@H](CCCNC(=N)N)C(=O)N[C@@H](Cc1ccc(O)cc1)C(=O)N[C@@H](CCCNC(=N)N)C(=O)N[C@@H](CCCCN)C(=O)N[C@@H](CCC(N)=O)C(=O)N[C@@H](CCSC)C(=O)N[C@@H](C)C(=O)N[C@H](C(=O)N[C@@H](CCCCN)C(=O)N[C@@H](CCCCN)C(=O)N[C@@H](Cc1ccc(O)cc1)C(=O)N[C@@H](CC(C)C)C(=O)N[C@@H](C)C(=O)N[C@@H](C)C(=O)N[C@H](C(=O)N[C@@H](CC(C)C)C(N)=O)C(C)C)C(C)C)[C@@H](C)O	7.8	7.4	94.2
CC[C@H](C)[C@H](NC(=O)CNC(=O)[C@H](CC(=O)O)NC(=O)[C@@H](CO)NC(=O)[C@@H](N)Cc1cnc[nH]1)C(=O)N[C@@H](Cc1ccccc1)C(=O)N[C@H](C(=O)N[C@@H](CC(=O)O)C(=O)N[C@@H](CO)C(=O)N[C@@H](Cc1ccc(O)cc1)C(=O)N[C@@H](CO)C(=O)N[C@@H](CCCNC(=N)N)C(=O)N[C@@H](Cc1ccc(O)cc1)C(=O)N[C@@H](CCCNC(=N)N)C(=O)N[C@@H](CCCCN)C(=O)N[C@@H](CCC(N)=O)C(=O)N[C@@H](CCSC)C(=O)N[C@@H](C)C(=O)N[C@H](C(=O)N[C@@H](CCCCN)C(=O)N[C@@H](CCCCN)C(=O)N[C@@H](Cc1ccc(O)cc1)C(=O)N[C@@H](CC(C)C)C(=O)N[C@@H](C)C(=O)N[C@@H](C)C(=O)N[C@H](C(=O)N[C@@H](CC(C)C)C(=O)NCC(=O)N[C@@H](CCCCN)C(=O)N[C@@H](CCCNC(=N)N)C(=O)N[C@@H](Cc1ccc(O)cc1)C(=O)N[C@@H](CCCCN)C(=O)N[C@@H](CCC(N)=O)C(=O)N[C@@H](CCCNC(=N)N)C(=O)N[C@H](C(=O)N[C@@H](CCCCN)C(=O)N[C@@H](CC(N)=O)C(=O)N[C@@H](CCCCN)C(N)=O)C(C)C)C(C)C)C(C)C)[C@@H](C)O	6.6	4.1	90.5
CC[C@H](C)[C@H](NC(=O)CNC(=O)[C@H](CCC(=O)O)NC(=O)[C@H](CO)NC(=O)[C@@H](N)Cc1cnc[nH]1)C(=O)N[C@@H](Cc1ccccc1)C(=O)N[C@H](C(=O)N[C@@H](CC(=O)O)C(=O)N[C@@H](CO)C(=O)N[C@@H](Cc1ccc(O)cc1)C(=O)N[C@@H](CO)C(=O)N[C@@H](CCCNC(=N)N)C(=O)N[C@@H](Cc1ccc(O)cc1)C(=O)N[C@@H](CCCNC(=N)N)C(=O)N[C@@H](CCCCN)C(=O)N[C@@H](CCC(N)=O)C(=O)N[C@@H](CCSC)C(=O)N[C@@H](C)C(=O)N[C@H](C(=O)N[C@@H](CCCCN)C(=O)N[C@@H](CCCCN)C(=O)N[C@@H](Cc1ccc(O)cc1)C(=O)N[C@@H](CC(C)C)C(=O)N[C@@H](C)C(=O)N[C@@H](C)C(=O)N[C@H](C(=O)N[C@@H](CC(C)C)C(=O)NCC(=O)N[C@@H](CCCCN)C(=O)N[C@@H](CCCNC(=N)N)C(=O)N[C@@H](Cc1ccc(O)cc1)C(=O)N[C@@H](CCCCN)C(=O)N[C@@H](CCC(N)=O)C(=O)N[C@@H](CCCNC(=N)N)C(=O)N[C@H](C(=O)N[C@@H](CCCCN)C(=O)N[C@@H](CC(N)=O)C(=O)N[C@@H](CCCCN)C(N)=O)C(C)C)C(C)C)C(C)C)[C@@H](C)O (H-HSEGIFTDSYSRYRKQMAVKKYLAAVLGKRYKQRVKNK-NH2)	7	1.5	87.6
